Assay results taken from paper PMC6404779 (Nature medicine, 2018).
pIC50: −log10 of the molar value.

Legend:
[1] = test system: BRAF V600E monomers (SK-MEL-239); assay: p-ERK Western blot, 1 hr drug treatment; format: cell-based; settings: p-ERK/total ERK by densitometry, calculated from the curves in Figure 1
Summary of the method: (§1)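 SK-MEL-239 and SK-MEL-239 C4 cells (DMEM, glutamine, antibiotics, 10% FBS) were exposed 1 hr to 0–30,000 nM test compound (0,10,30,100,300,1000,3000,10,000, 30,000 nM). Whole-cell lysates were Western blotted, and p-ERK/total ERK was quantified by densitometry and normalized to untreated cells. IC75 is the concentration giving 75% inhibition on the response curve; 4 independent repeats, mean±s.d.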

[2] = test system: p61 BRAF V600E homodimers (SK-MEL-239 C4); assay: p-ERK Western blot, 1 hr drug treatment; format: cell-based
Summary of the method: as §1

[3] = test system: NRAS Q61R activation of WT RAF dimers (SK-MEL-2); assay: p-ERK Western blot, 1 hr drug treatment; format: cell-based; settings: Homo sapiens, SK-MEL-2, read-out: IC50 for p-ERK in SK-MEL-2 cells
Summary of the method: (§2)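 SK-MEL-2 (RPMI, 10% FBS) or primary keratinocytes (Dermal Cell Basal Medium + keratinocyte growth kit) were exposed 1 hr to 0–30,000 nM compound (nine points, 10 to 30,000 nM). Lysates were Western blotted, and p-ERK/total ERK was quantified by densitometry and normalized to untreated cells. IC50 is the concentration giving 50% inhibition on the response curve; n=4, mean±s.d.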

[4] = test system: WT RAS/RAF (primary keratinocytes); assay: p-ERK Western blot, 1 hr drug treatment; format: cell-based; settings: Keratinocyte, read-out: IC50 for p-ERK in keratinocytes
Summary of the method: as §2

[5] = target: RAS-dependent full length BRAF/BRAF dimers (Homo sapiens, UniProt P15056); assay: RAF dimer immunoprecipitation in 293H; format: cell-based
BRAF/CRAF dimers = BRAF/CRAF dimers (Homo sapiens, UniProt P04049); assay: RAF dimer immunoprecipitation in 293H; format: cell-based
BRAF/CRAF dimers, sequence (P04049 whole entry): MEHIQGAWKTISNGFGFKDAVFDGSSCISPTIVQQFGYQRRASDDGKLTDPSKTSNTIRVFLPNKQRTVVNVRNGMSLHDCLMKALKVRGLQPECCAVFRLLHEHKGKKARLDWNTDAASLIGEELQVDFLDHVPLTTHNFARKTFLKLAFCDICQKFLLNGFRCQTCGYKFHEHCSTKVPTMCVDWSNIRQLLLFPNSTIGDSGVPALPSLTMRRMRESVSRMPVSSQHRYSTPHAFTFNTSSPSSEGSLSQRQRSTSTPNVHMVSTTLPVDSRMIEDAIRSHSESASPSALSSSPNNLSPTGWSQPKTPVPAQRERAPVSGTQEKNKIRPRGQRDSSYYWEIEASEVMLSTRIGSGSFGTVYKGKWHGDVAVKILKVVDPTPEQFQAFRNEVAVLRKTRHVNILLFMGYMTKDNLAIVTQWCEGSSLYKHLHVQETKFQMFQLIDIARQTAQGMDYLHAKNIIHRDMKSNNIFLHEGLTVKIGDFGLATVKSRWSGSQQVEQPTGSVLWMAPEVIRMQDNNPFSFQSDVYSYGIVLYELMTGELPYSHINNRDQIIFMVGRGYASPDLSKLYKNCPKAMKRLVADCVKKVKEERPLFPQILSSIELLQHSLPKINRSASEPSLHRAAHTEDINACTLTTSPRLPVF
Summary of the method: (§3)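 293H cells with inducible NRAS Q61K co-expressed V5- and FLAG-tagged pairs: BRAF/BRAF, p61 BRAF/p61 BRAF, CRAF-V5/BRAF-FLAG, catC-V5/p61 BRAF-FLAG, CRAF/CRAF or catC/catC. Cells were exposed 1 hr to increasing test compound concentrations, and lysates were immunoprecipitated with anti-V5 agarose. Blots were probed with anti-V5/anti-FLAG. Pulled-down tagged proteins were quantified by densitometry, normalized to untreated cells and plotted as response curves; 3 independent repeats.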

[6] = target: RAS-independent BRAF dimers (p61 BRAF) (Homo sapiens, UniProt P15056); assay: RAF dimer immunoprecipitation in 293H; format: cell-based; settings: read-out: IC50 for decrease of dimer levels, p61 BRAF; 1hr; IP/Western blot
Summary of the method: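 293H cells carried doxycycline-inducible NRAS Q61K introduced by retrovirus. They were transfected with Lipofectamine 2000 (DNA:reagent 1:3) to co-express V5- and FLAG-tagged full-length BRAF or p61 BRAF pairs. Cells were exposed to increasing test-compound doses for 1 hr, then lysed, and lysates were immunoprecipitated with anti-V5 agarose (1:200). Blots were probed with anti-V5 and anti-FLAG. Pulled-down FLAG and V5 proteins were quantified by densitometry and normalised to untreated cells.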

[7] = target: RAS-dependent full length CRAF dimers (Homo sapiens, UniProt P04049); assay: RAF dimer immunoprecipitation in 293H; format: cell-based; settings: concentrations as high as 10uM
RAS-dependent full length CRAF dimers, sequence (P04049 whole entry): as above
RAS-dependent full length CRAF dimers, sequence (P04049 whole entry): as above
Summary of the method: as §3

[8] = test system: RAS-independent truncated CRAF (Cat C) homodimers; assay: RAF dimer immunoprecipitation in 293H; format: cell-based; settings: concentrations as high as 10uM
Summary of the method: as §3

[9] = test system: RAS-dependent ARAF homo-or heterodimers; assay: RAF dimer immunoprecipitation in 293H; format: cell-based; settings: 1hr
[10] = test system: Class 2 BRAF mutant homodimers; assay: RAF dimer immunoprecipitation in 293H cells; format: cell-based; settings: 1hr, increasing doses
[11] = test system: Class 3 BRAF mutant heterodimers; assay: RAF dimer immunoprecipitation in 293H cells; format: cell-based; settings: 1hr, increasing doses
p61 BRAF V600E dimers = assay: ERK signaling in SKBR3 cells ectopically expressing RAF proteins; format: cell-based; settings: 1hr
Summary of the method: (§4)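 SKBR3 cells (DMEM/F12 + 10% FBS) were transfected the day after seeding (Lipofectamine 2000, DNA:lipid 1:3) with plasmids for the indicated RAF proteins or empty pcDNA3. After 24 h, RAF-transfected cells got 1 uM lapatinib to suppress endogenous RAF activity; vector cells got DMSO. Test compound was then added at increasing doses for 1 hr. Protein expression and phosphorylation were read by Western blot; 3–4 independent repeats.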

p61 WT BRAF dimers = assay: as above; format: cell-based; settings: 1hr
Summary of the method: as §4

BRAF V600E monomers = assay: as above; format: cell-based; settings: 1hr
Summary of the method: as §4

[12] = test system: activated CRAF homodimers; assay: as above; format: cell-based; settings: 1hr
Summary of the method: as §4

[13] = test system: HeLa cells (WT RAS and RAF) with BRAF overexpression; assay: ERK signaling in HeLa cells stably expressing RAF; format: cell-based; settings: 1hr
[14] = test system: HeLa cells (WT RAS and RAF) with CRAF overexpression; assay: ERK signaling in HeLa cells stably expressing RAF; format: cell-based; settings: 1hr
BRAF knockout MEF cells = assay: p-MEK/p-ERK in RAF knockout MEF cells; format: cell-based, Mouse; settings: 1hr
Summary of the method: (§5)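 Wild-type control MEFs and ARAF, BRAF or CRAF knockout MEFs (from a conditional RAF knockout line) were exposed 1 hr to increasing test compound concentrations. Western blot measured p-MEK, MEK, p-ERK and ERK. p-MEK/MEK and p-ERK/ERK were quantified by densitometry, normalized to untreated cells and plotted as response curves (mean±s.d.). Cellular experiments were repeated at least three times.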

CRAF knockout MEF cells = assay: p-MEK/p-ERK in RAF knockout MEF cells; format: cell-based, Mouse; settings: 1hr
Summary of the method: as §5

ARAF knockout MEF cells = assay: p-MEK/p-ERK in RAF knockout MEF cells; format: cell-based, Mouse; settings: 1hr
Summary of the method: as §5

[15] = test system: RAF-null MEFs expressing ARAF; assay: ERK signaling in RAF-null MEFs expressing one RAF isoform; format: cell-based, Mouse; settings: 1hr
Summary of the method: (§6)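 RAF-less MEFs came from Araflox/lox;Braflox/lox;Craflox/lox;RERT ert/ert MEFs. Doxycycline-inducible wild-type ARAF, BRAF or CRAF was transduced retrovirally without 4-OHT and selected with puromycin/hygromycin. Cells were then infected with Adeno-Cre (MOI 100) and cultured in 1 uM 4-OHT plus 50 ng/ml doxycycline. GFP-positive cells were sorted after 2 weeks. Loss of endogenous RAF and induced expression were confirmed by genomic PCR and Western blot.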

[16] = test system: RAF-null MEFs expressing BRAF; assay: as above; format: cell-based, Mouse; settings: 1hr
Summary of the method: as §6

[17] = test system: RAF-null MEFs expressing CRAF; assay: as above; format: cell-based, Mouse; settings: 1hr
Summary of the method: as §6

[18] = test system: Class 1 (BRAF V600 mutants) monomers (A375, SK-MEL-239 and MDST-8); assay: ERK signaling in a panel of cell lines, 1 hour; format: cell-based
[19] = test system: Class 2 BRAF mutants (SK-MEL-239 C4, SK-MEL-246, JVM-3, and 22RV1); assay: ERK signaling in a panel of cell lines, 1 hour; format: cell-based
[20] = test system: Class 3 mutants (H508 and H1666); assay: ERK signaling in a panel of cell lines, 1 hour; format: cell-based
[21] = test system: WT RAF driven by either WT or mutant RAS (A549, SK-MEL-285, BEAS-2B and melanocytes); assay: ERK signaling in a panel of cell lines, 1 hour; format: cell-based
Summary of the method: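 Cells cultured as follows: SK-MEL-285 in RPMI with 10% FBS; BEAS-2B in BEBM medium; primary melanocytes in Dermal cell basal medium with melanocyte growth kit; A549 in DMEM with glutamine, antibiotics and 10% FBS. Pathway status read by Western blot for p-MEK1/2, p-ERK1/2, MEK1/2 and ERK1/2 (primary 1:1,000; HRP secondary 1:5,000). Cellular experiments repeated at least three times.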

[22] = Tolerability in nude mice; format: in vivo; settings: doses up to 100mg/kg daily
[23] = PLX8394 concentration in tumor samples; format: in vivo, Mice; settings: single dose of 50mg/kg (i.p.), A375 xenograft tumor tissue
Summary of the method: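 Melanoma xenograft tumours were collected at several time points after a single 50 mg/kg dose. Fresh tissue (50–150 mg) was snap-frozen in an ethanol–dry ice bath, homogenised and protein-precipitated. Samples were quantified by LC-MS/MS with an internal standard and a 15–50000 ng/mL calibration range. Standards were made by spiking untreated homogenate, and QC samples spanned the range.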

A375 Xenograft tumors = assay: ERK pathway inhibition in A375 xenograft tumors after a single dose; format: in vivo, Mice; settings: single dose of 50mg/kg
[24] = test system: A375 cells with overexpression of BRAF V600E; assay: A375 xenograft with doxycycline-induced BRAF V600E overexpression; format: in vivo, nude mice; settings: vemurafenib 75mg/kg BID, PLX8394 50mg/kg BID
Summary of the method: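 A375 cells carrying a retroviral tet-regulated BRAF V600E or NRAS Q61K construct (kept in 50 ug/ml hygromycin and 0.2 ug/ml puromycin). 5 million cells were injected s.c. into nude mice fed doxycycline food. At 100 mm3, mice stayed on doxycycline food and received vehicle, reference RAF inhibitor 75 mg/kg BID or test compound 50 mg/kg BID. Tumour size was tracked (n=5; mean±s.d.; two-tailed unpaired t-test).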

[25] = test system: BRAF K601E CRC PDX tumors; assay: Colorectal cancer PDX model; format: in vivo, NSG mice; settings: vemurafenib 75mg/kg BID, PLX8394 50mg/kg BID
BRAF G466V PDX tumors = assay: Colorectal cancer PDX model; format: in vivo, NSG mice; settings: Cetuximab 50 mg/kg IP twice weekly, vemurafenib 75 mg/kg BID, PLX8394 50 mg/kg BID

## O=C(c1c(F)ccc(NS(=O)(=O)N2CC[C@@H](F)C2)c1F)c1c[nH]c2ncc(-c3cnc(C4CC4)nc3)cc12 [PLX8394]
[1]
  IC75 of p-ERK in SK-MEL-239: 0.039 µM
[2]; 1 hr, p-ERK/total ERK by densitometry, calculated from the curves in Figure 1
  IC75 of p-ERK in SK-MEL-239 C4: 0.158 µM
[2]; SK-MEL-239 C4, 1 hr
  concentration that inhibits p61 dimers: 100~300 nM
[3]
  pIC50: < 4.70
[4]
  pIC50: < 4.70
[5]
  pIC50: 6.52 to 7.00
[5]; 1uM, 293H cells
  time to reduction in BRAF-containing dimers after drug treatment: ≤ 15 min
BRAF/CRAF dimers
  pIC50: 6.52 to 7.00
[6]
  pIC50: 6.52 to 7.00
[7]
  effect on full length CRAF dimer levels: no effect
[8]
  effect on truncated CRAF (Cat C) homodimer levels: no effect
[9]
  disruption of ARAF homo- or heterodimers: didn’t disrupt
[10]
  disruption of Class 2 BRAF mutant homodimers: disrupts
[11]
  disruption of Class 3 BRAF mutant heterodimers: disrupts
p61 BRAF V600E dimers
  doses required to inhibit p61 BRAF V600E dimers: 100 to 300 nM
p61 WT BRAF dimers
  doses required to inhibit p61 WT BRAF dimers: 300 to 1000 nM
BRAF V600E monomers
  doses required to inhibit BRAF V600E monomers: 30 to 100 nM
[12]
  effect on ERK signaling in cells with activated CRAF homodimers: activated ERK signaling
[13]
  effect on ERK signaling, BRAF overexpression: sensitized ERK signaling to inhibition
[14]
  effect on ERK signaling, CRAF overexpression: activated the pathway
BRAF knockout MEF cells
  effect on ERK signaling, BRAF knocked out: induced ERK signaling
CRAF knockout MEF cells
  effect on ERK signaling, CRAF-knockout: inhibited signaling
ARAF knockout MEF cells
  effect on ERK signaling, ARAF knockout: minimal effects
[15]
  effect on ERK signaling, cells expressing only ARAF: activated
[16]
  effect on ERK signaling, cells expressing only BRAF: inhibited
[17]
  effect on ERK signaling, cells expressing only CRAF: activated
[18]
  concentrations inhibiting ERK signaling driven by Class 1 monomers: 30 to 100 nM
[19]
  concentrations inhibiting ERK signaling in cells expressing Class 2 BRAF mutants: 100 to 1000 nM
[20]
  concentrations inhibiting Class 3 mutants driven signaling: 1 to 10 µM
[21]
  effect on ERK signaling in cells with WT RAF: almost no effect on ERK signaling or caused slight activation
[22]
  tolerability: well tolerated
[23]
  time of highest drug concentrations in melanoma xenografts: 7 h
A375 Xenograft tumors
  time of maximum inhibition of signaling after dosing: 2 to 7 h
  time of return of signaling to baseline: ≤ 24 h
[24]
  response of ERK signaling and tumor growth, BRAF V600E amplified: sensitive
[25]
  tumor growth response, single RAF inhibitor: partially inhibited
BRAF G466V PDX tumors
  response of ERK signaling and tumor growth: insensitive
